Experimental data published in PMC8958665 (ACS infectious diseases, 2021).
Converted amounts (≈) assume the structure as drawn. Read-outs that look alike come from different tables or passages of the source.

Tests used:
K. pneumoniae B9 (KPB9) [1] = experiment: Broth microdilution colistin potentiation, KPB9; format: cell-based, Klebsiella pneumoniae
[2] = tested on: A. baumannii 4106 (AB4106); experiment: Broth microdilution colistin potentiation, AB4106; format: cell-based, Acinetobacter baumannii
[3] = tested on: colistin-resistant K. pneumoniae strains; experiment: Colistin potentiation, panel of colistin-resistant K. pneumoniae strains; format: cell-based, Klebsiella pneumoniae; details: no adjuvant
Outline: (§1)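 Broth microdilution in CAMHB: strains are grown 6 h and diluted to 5 × 10^5 CFU/mL. Test compound is added from DMSO stock, and colistin (from water stock) is serially diluted in the compound-dosed suspension. An undosed aliquot gives the colistin MIC alone. Plates are incubated stationary at 37 °C for 16 h and read at OD600. MIC is 90% growth inhibition versus untreated. Run in duplicate, repeated at least twice.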

[4] = tested on: colistin-resistant A. baumannii strains; format: cell-based, Acinetobacter baumannii; details: no adjuvant
[5] = tested on: P. aeruginosa strains TRPA161 and TRPA162; experiment: Colistin potentiation, colistin-resistant P. aeruginosa strains; format: cell-based, Pseudomonas aeruginosa; details: no adjuvant
Outline: as §1

K. pneumoniae B9 (KPB9) [6] = experiment: Broth microdilution standalone MIC, KPB9; format: cell-based; details: Klebsiella pneumoniae, read-out: standalone MIC against KPB9
[7] = tested on: A. baumannii 4106 (AB4106); experiment: Broth microdilution standalone MIC, AB4106; format: cell-based; details: Acinetobacter baumannii, read-out: standalone MIC against AB4106
NF-κB = NF-κB luciferase reporter assay in HEK293 recombinant cells; format: cell-based; details: Homo sapiens, HEK293, read-out: Inhibition of NF-κB IC50
AB4106 = experiment: MIC in the presence of polymyxin B nonapeptide; format: cell-based, Acinetobacter baumannii; details: 10 μg/mL

## colistin
K. pneumoniae B9 (KPB9) [1]; no adjuvant
  KPB9 MIC of colistin alone: 512 µg/mL
[2]; no adjuvant
  AB4106 MIC of colistin alone: 2048 µg/mL
[3]; strain KP C3
  colistin MIC alone: 128 µg/mL
[3]; strain KP E2
  colistin MIC alone: 512 µg/mL
[3]; strain KP F3
  colistin MIC alone: 128 µg/mL
[3]; strain KP F9
  colistin MIC alone: 256 µg/mL
[3]; strain KP F2210291 mcr-1
  colistin MIC alone: 16 µg/mL
[3]; strain KP H2
  colistin MIC alone: 256 µg/mL
[3]; strain KP I2
  colistin MIC alone: 512 µg/mL
[4]; strain AB 1E4
  colistin MIC alone: >512 µg/mL
[4]; strain AB 1F9
  colistin MIC alone: >512 µg/mL
[4]; strain AB 1G2
  colistin MIC alone: >512 µg/mL
[4]; strain AB 2A8
  colistin MIC alone: >512 µg/mL
[4]; strain AB 3941
  colistin MIC alone: 1024 µg/mL
[4]; strain AB 4112
  colistin MIC alone: 2048 µg/mL
[4]; strain AB 17978 mcr-1
  colistin MIC alone: 64 µg/mL
[5]; strain TRPA 161
  colistin MIC alone: 1024 µg/mL
[5]; strain TRPA 162
  colistin MIC alone: 1024 µg/mL

## O=C(Nc1cc(C(F)(F)F)cc(C(F)(F)F)c1)c1cc(Cl)ccc1O [IMD-0354 4, IMD-0354]
K. pneumoniae B9 (KPB9) [1]; compound at 5 μM, KPB9
  KPB9 colistin MIC in the presence of compound: 0.5 µg/mL
K. pneumoniae B9 (KPB9) [1]; compound at 5 μM, vs colistin alone (512 μg/mL)
  KPB9 fold reduction of colistin MIC: 1024 fold
[2]; compound at 5 μM, AB4106
  AB4106 colistin MIC in the presence of compound: 2 µg/mL
[2]; compound at 5 μM, vs colistin alone (2048 μg/mL)
  AB4106 fold reduction of colistin MIC: 1024 fold
K. pneumoniae B9 (KPB9) [6]
  MIC: 50 µM (≈ 19.2 µg/mL)
[7]
  MIC: 50 µM (≈ 19.2 µg/mL)
NF-κB
  IC50: 1070 ± 60 nM

## polymyxin B nonapeptide [PMBN]
AB4106
  toxicity against AB4106: no toxicity
